Results published in ChEMBL document CHEMBL1141143, “Novel 17beta-substituted conformationally constrained neurosteroids that modulate GABA A receptors” (J Med Chem, 2005).

target: GABA-A receptor; anion channel (Rattus norvegicus) (UniProt O09028+P15431+P18506+P18508+P19969+P20236+P23574+P23576+P28471+P28473+P30191+P62813+P63079+P63138+Q91ZM7+Q9ES14); assay: Displacement of [3H]EBOB from GABA-A receptors of rat cerebellum; format: tissue-based
Outline: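 Rat cerebellar synaptosomal membranes: homogenized in 0.32 M sucrose, differentially centrifuged, water-lysed, Tris HCl (pH 7.4) washed, frozen; thawed membranes spun in 50 mM Tris HCl with 0.2 M NaCl. Incubated 2 h at 25 °C with 1 nM [3H]EBOB; nonspecific binding with 50 µM picrotoxin. Duplicates filtered on GF/B. Specific binding ratio with/without steroid fitted by nonlinear regression; mean ± SEM.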

| SMILES | Ks |
| --- | --- |
| C#C[C@H](OC)[C@H]1CC[C@H]2[C@@H]3CC[C@H]4C[C@H](O)CC[C@]4(C)[C@H]3CC[C@]12C | 924 nM |
| C=C=C[C@@H](O)[C@H]1CC[C@H]2[C@@H]3CC[C@H]4C[C@H](O)CC[C@]4(C)[C@H]3CC[C@]12C | 2.8 nM |
| Cc1ccc(C#C[C@H]2CC[C@H]3[C@@H]4CC[C@H]5C[C@H](O)CC[C@]5(C)[C@H]4CC[C@]23C)cc1 | 4100 nM |
| CC(O)C#C[C@H]1CC[C@H]2[C@@H]3CC[C@H]4C[C@H](O)CC[C@]4(C)[C@H]3CC[C@]12C (stereo partly drawn) | 946 nM |
| COc1ccc(C#C[C@H](O)[C@H]2CC[C@H]3[C@@H]4CC[C@H]5C[C@H](O)CC[C@]5(C)[C@H]4CC[C@]23C)cc1 | 1640 nM |
| C[C@]12CC[C@@H](O)C[C@@H]1CC[C@@H]1[C@@H]2CC[C@]2(C)[C@@H](C#CBr)CC[C@@H]12 | 350 nM |
| C#C[C@@H](OC)[C@H]1CC[C@H]2[C@@H]3CC[C@H]4C[C@H](O)CC[C@]4(C)[C@H]3CC[C@]12C | 802 nM |
| COc1ccc(C#C[C@@H](O)[C@H]2CC[C@H]3[C@@H]4CC[C@H]5C[C@H](O)CC[C@]5(C)[C@H]4CC[C@]23C)cc1 | 870 nM |
| C#C[C@@H](O)[C@H]1CC[C@H]2[C@@H]3CC[C@H]4C[C@H](O)CC[C@]4(C)[C@H]3CC[C@]12C | 145 nM |
| C=C=C[C@H](O)[C@H]1CC[C@H]2[C@@H]3CC[C@H]4C[C@H](O)CC[C@]4(C)[C@H]3CC[C@]12C | 810 nM |
| C#CC(=O)[C@H]1CC[C@H]2[C@@H]3CC[C@H]4C[C@H](O)CC[C@]4(C)[C@H]3CC[C@]12C | 844 nM |
| CC(=O)[C@H]1CC[C@H]2[C@@H]3CC[C@H]4C[C@H](O)CC[C@]4(C)[C@H]3CC[C@]12C | 198 nM |
| C#C[C@H](O)[C@H]1CC[C@H]2[C@@H]3CC[C@H]4C[C@H](O)CC[C@]4(C)[C@H]3CC[C@]12C | 494 nM |
